S100A4 MyoIIA = inhibitors of human S100A4 binding to myosin IIA peptide; S100A4/TAMRA-MyoIIA peptide fluorescence polarization; inhibition, % at 10.7 µM; 360,000 compounds, 0.14% hits;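 active = mean inhibition of at least 70% across replicates, with every replicate also reaching that level; inconclusive = mean inhibition reaches 70% but some replicates fall short; inactive = mean inhibition below 70%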
Target sequence (P26447 whole entry, looked up): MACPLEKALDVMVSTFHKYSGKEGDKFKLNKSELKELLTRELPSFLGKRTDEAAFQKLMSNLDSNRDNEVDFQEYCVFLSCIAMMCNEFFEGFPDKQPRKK
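Compound dosing: one dose per compound; test system: human S100A4 monomer with TAMRA-labelled myosin IIA peptide; probe or stimulus: TAMRA-labelled myosin IIA heavy-chain peptide probe, 5 nM; medium: HEPES buffer with Ca2+, pH 7.2; schedule: 5 min incubation before reading; benchmarks: neutral control DMSO, positive control TFP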
ERAP1 HTS inh = ERAP1 (human) enzyme inhibition; Q9NZ08; recombinant ERAP1, Leu-AMC fluorescence, 60 min; inhibition, % at 10.7 µM; 340,000 compounds, 0.15% hits;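 active = mean replicate inhibition of at least 30%, or all replicates individually reaching that 30% level; inactive = mean below 30% and not every replicate reaching it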
GSIS activator = primary screen for activators of insulin secretion dependent on glucose, INS-1E cells, GLuc reporter luminescence | INS-1E GLuc reporter insulin secretion, 2-3 h | activation, % at 16.6 µM | 370,000 compounds, 0.61% hits | AID 743287;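 active = lowest replicate activation of at least 40%, so every replicate reaches that level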
MLL AF4-AF9 inh = blocks AF4 peptide binding to human AF9; P42568; AlphaScreen, biotin-AF4 peptide binding to FLAG-AF9; AID 651704; inhibition, % at 10 µM; 350,000 compounds, 0.47% hits;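 active = every replicate reaching a set inhibition limit, whatever the replicate mean, cut at about 25% in these data; inconclusive = mean inhibition reaches that limit but some replicates miss it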
RAD52 inh = RAD52 (human) annealing inhibition; P43351; recombinant RAD52 DNA annealing, FRET fluorescence; inhibition, % at 18.7 µM; 360,000 compounds, 0.46% hits; AID 651710;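 active = every replicate showing at least 50% inhibition; inconclusive = mean inhibition at least 50% but not in every replicate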
DNA binder FP = DNA binding artifact in RAD52 counter-screen | shares compounds with RAD52 inh | Salmon sperm DNA/acridine orange FP displacement | AC50, µM | 1,000 compounds, 8% hits | AID 652128;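 active = fitted half-maximal concentration for signal loss at or below twice the highest dose tested, in every separate run, actives reach about 64 µM in these data; inconclusive = runs disagree, or flat partial signal loss, or poor fit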
Each line names hits and unclear results; the compound was inactive in the other large screens (follow-up assays come after a bar, where shown). In the library only some 1.5% were active in any assay of this set; here they are far more common.

COc1cccc(NC(=O)N(C)C[C@@H]2Oc3ncc(C#Cc4ccc(F)cc4)cc3C(=O)N([C@@H](C)CO)C[C@@H]2C)c1	none
CC/C(=N\O)c1c(O)c2c(n(-c3ccccc3)c1=O)CCCC2	RAD52 inh 54 (no result: GSIS activator) | DNA binder FP inactive
O=S(=O)(N[C@H]1CC[C@@H](CCn2cc(-c3cccnc3)nn2)O[C@@H]1CO)c1ccc(F)cc1	none
COc1ccc2c3c(n(C)c2c1)[C@@H](CO)N(C(=O)Nc1ccc(F)cc1)CC31CCN(C(=O)CN2CCOCC2)CC1	none
CCOC(=O)c1c(NC(C)=O)sc2c(OCCN(CC)CC)c(Br)ccc12	RAD52 inh 61 | DNA binder FP inactive
CN(C)CCNC(=O)c1cccc(-c2cnc3c(NC=O)cc(-c4ccc(S(C)(=O)=O)cc4)cn23)c1	RAD52 inh 96 | DNA binder FP inactive
CCCc1cc(CCC)n2nc(N)nc2n1	none
CN(C)CCNC(=O)c1cccc2nc3c(ccc4ccccc43)nc12	MLL AF4-AF9 inh inconclusive, RAD52 inh 95 | DNA binder FP 14µM
COc1ccc(-c2cc3nc(NCCCN(C)C)n(C)c(=O)c3s2)c(C)c1	RAD52 inh 55 | DNA binder FP inactive
COc1cc2c(cc1OC)C(c1ccccc1N)=NCC2	RAD52 inh 61 (no result: MLL AF4-AF9 inh) | DNA binder FP inactive
CCOc1cccc(C(=O)NC(=S)Nc2ccc(N3CCN(CC)CC3)cc2)c1	none
COc1ccc2c3c(n(C)c2c1)[C@H](CO)N(C(=O)C1CCCC1)CC31CCN(Cc2cccc(F)c2)CC1	MLL AF4-AF9 inh 25.8
NC1=NC[C@H](Cc2ccc(O)cc2)N1CCC12CC3CC(CC(C3)C1)C2	RAD52 inh 53 (no result: GSIS activator) | DNA binder FP inactive
O=C(C[C@@H]1CC[C@@H]2[C@H](COC[C@H](O)CN2S(=O)(=O)c2ccc(F)cc2)O1)NCC1CCCCC1	none
Cc1n(C)c2cc(Cl)ccc2[n+]1Cc1ccccc1	none
Cc1cc(N2CCNC[C@@H]2C)ccc1N1CCN(Cc2ccccc2)[C@@H](C)C1	RAD52 inh 51 (no result: GSIS activator, MLL AF4-AF9 inh) | DNA binder FP inactive
O=C(C[C@@H]1CC[C@H]2[C@@H](COC[C@@H](O)CN2CC2CCCC2)O1)NCc1ccc(Cl)cc1	none
Cc1ccccc1S(=O)(=O)N(C)C[C@H]1OCc2ccccc2-c2ccccc2C(=O)N([C@@H](C)CO)C[C@@H]1C	none (no result: S100A4 MyoIIA, ERAP1 HTS inh, MLL AF4-AF9 inh, RAD52 inh)
NCCCC[C@@H]1NC(=O)c2cc([N+](=O)[O-])cc(F)c2NCCCC[C@@H](C(N)=O)NC(=O)[C@H](CCC(N)=O)NC1=O	MLL AF4-AF9 inh 27, RAD52 inh 80 (no result: ERAP1 HTS inh) | DNA binder FP inactive
CCn1nc(NC(=O)C(C)C)c2cc3cccc(C)c3nc21	none
CCN(CC)CCN1C(=O)/C(=C\c2ccc(Cl)c([N+](=O)[O-])c2)SC1=Nc1ccc(OC)cc1	RAD52 inh 80 | DNA binder FP inactive
Cc1c(C(=O)Nc2ccc(S(=O)(=O)N(C)C3CCN(C)CC3)cc2)oc2c(Cl)cccc12	RAD52 inh 69 | DNA binder FP inactive
CN(C)c1ccc(C(CNS(=O)(=O)c2ccc3ccccc3c2)c2c[nH]c3ccccc23)cc1 (stereo not given)	none (no result: S100A4 MyoIIA, ERAP1 HTS inh, MLL AF4-AF9 inh, RAD52 inh)
Nc1ccn([C@@H]2O[C@H](CNCc3cccc4c3sc3ccccc34)[C@@H](O)[C@H]2O)c(=O)n1	RAD52 inh 54 (no result: GSIS activator) | DNA binder FP inactive
O=C(Cc1ccccn1)NCC[C@@H]1CC[C@@H](NS(=O)(=O)c2ccc(Cl)cc2)[C@H](CO)O1	none
CC[n+]1c(C)cc2c(sc3ccccc32)c1C	RAD52 inh 57 (no result: GSIS activator) | DNA binder FP inactive
CCCOc1cccc(C(=O)NC(=S)Nc2ccc(N3CCN(C)CC3)cc2)c1	RAD52 inh 66 | DNA binder FP inactive
COc1cc2c3c(cccc3c1)C(=O)N(CCN1CCCC1)C2=O	RAD52 inh 71 (no result: GSIS activator) | DNA binder FP 31µM
COc1cc(/C(C)=N/Nc2ccc(C(=O)O)cc2)cc(OC)c1OC	none (no result: S100A4 MyoIIA, ERAP1 HTS inh, MLL AF4-AF9 inh, RAD52 inh)

Compound activity as filed in PubChem BioAssay.
